In the library only some 2.2% were active in any assay of this set; here they are far more common.
DAGLB inhibitor: diacylglycerol lipase beta (human) inhibition; HEK293T DAGLB membrane lysate, EnzChek fluorogenic substrate; inhibition, % at 5.17 µM; hit rate 0.059% among 340,000; AID 504411; in the data active = inhibition above about 34%
Target sequence (Q8NCG7 whole entry, looked up): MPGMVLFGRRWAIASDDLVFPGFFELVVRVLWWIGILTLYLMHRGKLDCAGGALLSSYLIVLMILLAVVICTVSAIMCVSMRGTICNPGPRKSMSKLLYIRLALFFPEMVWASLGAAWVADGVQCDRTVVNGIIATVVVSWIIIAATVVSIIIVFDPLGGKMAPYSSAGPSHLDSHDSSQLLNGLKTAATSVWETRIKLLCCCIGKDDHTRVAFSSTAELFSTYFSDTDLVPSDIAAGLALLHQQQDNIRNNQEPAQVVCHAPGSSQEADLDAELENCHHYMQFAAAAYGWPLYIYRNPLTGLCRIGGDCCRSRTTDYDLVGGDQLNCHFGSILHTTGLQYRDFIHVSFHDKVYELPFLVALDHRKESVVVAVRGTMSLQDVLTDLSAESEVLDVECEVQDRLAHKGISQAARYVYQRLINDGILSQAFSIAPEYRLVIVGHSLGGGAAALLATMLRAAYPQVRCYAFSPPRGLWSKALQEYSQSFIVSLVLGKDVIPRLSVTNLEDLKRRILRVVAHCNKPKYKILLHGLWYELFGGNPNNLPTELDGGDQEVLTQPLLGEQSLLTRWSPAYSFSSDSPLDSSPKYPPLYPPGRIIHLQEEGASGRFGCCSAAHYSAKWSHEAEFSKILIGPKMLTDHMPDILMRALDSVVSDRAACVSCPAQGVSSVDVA
FID counter: displaces DNA intercalator in HCV helicase counter-screen. DNA fluorescent intercalator displacement, fluorescence. inhibition, % at 7.9 µM. hit rate 0.17% among 290,000; in the data active = inhibition above about 37%;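 note: higher means more ethidium bromide displaced from hairpin DNA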
GPR7 antag: human neuropeptides B/W receptor 1 antagonism | GPR7-expressing cells, fluorescence antagonist assay | inhibition, % at 4.4 µM | hit rate 1.1% among 290,000; in the data active = inhibition above about 16%, passing the limit was not always enough;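 note: cells stimulated with the agonist NPW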
core dimer inh: HCV core protein dimerization inhibition; TR-FRET GST/Flag-core106 dimerization, 1536-well; inhibition, % at 5 µM; hit rate 0.33% among 300,000;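 active = inhibition above the mean of all tested compounds plus 3 SD, set per screening campaign, cut at about 45% in these data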
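Assay system: Tagged HCV core106 pair (GST and Flag) | Buffer or medium: KF-containing HEPES buffer, pH 7.45, DTT, CHAPS, BSA | Also added: Eu donor and XL665 acceptor anti-tag antibodies | Dosing: One concentration, 5 µM, in 0.5% DMSO | Timing: 4 h at 22.5 °C | Technique: TR-FRET 671 and 617 nm emission | Repeats: Singlicate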
GRK2 inh: inhibitors of human GRK2 displacing RNA aptamer. bead flow cytometry, FAM-aptamer displacement from GRK2. inhibition of aptamer binding, % at 10 µM. hit rate 0.59% among 330,000. AID 488847;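 active = inhibition of aptamer binding above 40%, roughly 3 SD of noise, on plates passing a quality check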;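 note: median bead fluorescence of bound FAM aptamer so fluorescent compounds give negative values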
NS3 helicase inh: inhibitors of Hepatitis C virus NS3 helicase; NS3 helicase DNA unwinding, Cy5 molecular beacon fluorescence; hit rate 0.56% among 290,000; AID 1800; inhibition, % at 10.9 µM;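 active = inhibition above the mean of all tested compounds plus 3 SD, set per campaign, cut at about 35% in these data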
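Measured by: Cy5 fluorescence, 0 and 60 min reads / Assay system: NS3 helicase fragment of HCV / Control set: low DMSO, high thioflavine S at 110 µM / Times: 1 h reaction at 25 °C, ATP-initiated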
A number is an active result; 0 = inactive; - = no result shown.

SMILES | DAGLB inhibitor | FID counter | GPR7 antag | core dimer inh | GRK2 inh | NS3 helicase inh
COc1ccc(CN(CC(=O)NCCc2ccccc2)C(=O)CCC(=O)Nc2ccccn2)cc1 | 0 | 0 | 0 | 0 | 0 | 0
CC1CC(C)CN(CC(=O)NC(c2ccccc2)c2ccccc2)C1 (stereo unspecified) | 0 | 37 | 0 | 0 | 0 | 0
c1ccc(-c2nc(NCCCn3ccnc3)c3ccccc3n2)cc1 | 0 | 66.3 | 0 | 0 | 0 | 0
Cc1ccc(-c2nc3ccccc3s2)cc1S(=O)(=O)N1CCOCC1 | 0 | 0 | 0 | 0 | 0 | 0
O=C(COc1ccccc1)Nc1nnc(S(=O)(=O)Nc2ccccc2)s1 | 0 | 0 | 0 | 0 | 0 | 0
O=C(O)C1Nc2c(C(F)(F)F)ccc(Cl)c2C2C=CCC12 (stereo unspecified) | 0 | 0 | 0 | 0 | 0 | 0
O=C(/C=C/c1ccccc1Cl)Nc1cccc(O)c1 | 0 | 0 | 22 | 0 | 0 | 0
COc1ccc(F)cc1C(=O)C1CCCN(Cc2cccn2-c2ccccn2)C1 (stereo unspecified) | 0 | 0 | 19 | 0 | 0 | 0
CN(C)c1ncnc2c1ncn2C1CCCO1 (stereo unspecified) | 0 | - | - | - | - | -
COc1ccccc1-c1cc(C(=O)Nc2sc3c(c2C#N)CCC(C)C3)c2ccccc2n1 (stereo unspecified) | 0 | 0 | 0 | 47 | 0 | 0
CCCCn1c(=O)[nH]c(=O)c2c1nc(-c1ccc(C#N)cc1)n2C1CCCC1 | 0 | 0 | 0 | 58 | 0 | 0
O=C1Nc2ccccc2/C1=C/C(=O)c1cccs1 | 0 | 0 | 25.8 | 0 | 0 | 0
COc1ccc(-c2cc3c(=O)n(CC(=O)NCCCN4CCC(N5CCCCC5)CC4)nc(C)n3n2)cc1 | 0 | 42 | 0 | 0 | 0 | 0
O=C(CSc1nc2ccccc2c(=O)n1-c1ccc(F)cc1)Nc1cc(S(=O)(=O)N2CCOCC2)ccc1Cl | 0 | 0 | 0 | 0 | 53.0 | 0
O=C(NCc1ccco1)C(c1ccco1)N(C(=O)Cn1nnc2ccccc21)c1ccc2c(c1)CCC2 (stereo unspecified) | 0 | 0 | 0 | 49.9 | 0 | 0
O=C(O)Cc1ccc(NC(=O)C2CC=CCC2C(=O)O)cc1 (stereo unspecified) | - | 0 | 0 | 0 | 44.0 | 0
COc1ccc(CCNC(=O)c2ccc3c(c2)S(=O)(=O)N=C2CCCCCN23)cc1OC | 0 | - | - | - | - | -
COc1ccc(-c2noc(CCC(=O)N3CCN(c4ccc(Cl)cc4)CC3)n2)cc1 | 0 | - | - | - | 0 | -
Cc1cc(SCNC(=O)c2ccccc2)nc(C(C)C)n1 | 0 | 0 | 0 | 0 | 0 | 0
CCN(CC)C(=O)CCc1nc2sc3c(c2c(=O)[nH]1)CCCC3 | 0 | 0 | 0 | 0 | 0 | 0
Cc1cccc(NC(=S)N(CCCN(C)C)Cc2cc3cc4c(cc3[nH]c2=O)OCO4)c1 | 0 | 37.6 | 0 | 0 | 0 | 0
O=C1Nc2ccccc2C1=Nc1ccccc1-c1ccccc1 | 0 | - | - | - | - | -
O=c1cc(CN2CCc3ccccc32)nc2sccn12 | 0 | 0 | 0 | 86 | 0 | 0
CC(C)n1c(=S)[nH]c2scc(-c3cccs3)c2c1=O | 0 | 0 | 0 | 65 | 0 | 0
Cc1ccc(-n2c(SCC(=O)NC3CCS(=O)(=O)C3)nc3ccccc3c2=O)c(C)c1 (stereo unspecified) | 0 | - | - | - | - | -
SMILES | DAGLB inhibitor | FID counter | GPR7 antag | core dimer inh | GRK2 inh | NS3 helicase inh
COc1cccc(C2c3[nH]c4ccccc4c3C[C@H]3C(=O)N(c4ccccc4C(=O)NCCCN4CCOCC4)C(=O)N23)c1 (stereo partly specified) | 0 | 44.7 | 0 | 0 | 0 | 0
C[C@H]1CN([C@@H](C)CO)S(=O)(=O)c2ccc(Br)cc2O[C@H]1CN(C)S(=O)(=O)c1ccccc1 | 0 | - | - | - | - | -
Cc1ccc(C)c(N2CCN(C(=O)CSc3ccsc3[N+](=O)[O-])CC2)c1 | 0 | 0 | 0 | 56 | 0 | 0
CSCCC(NC(=O)c1ccccc1Cl)C(=O)N1CCN(c2ccccn2)CC1 (stereo unspecified) | 0 | 0 | 0 | 0 | 0 | 0
COc1ccc(N/C=C\C(=O)c2ccc3ccccc3c2)cc1 | 0 | 0 | 0 | 0 | 0 | 0
CCCCn1c(=O)[nH]c(=O)c2c1nc(-c1ccc(OCC)cc1)n2CC | 0 | 0 | 0 | 0 | 0 | 0
O=C1CC2(CCN(C(=O)COc3ccc(Cl)cc3)CC2)Oc2ccccc21 | 0 | - | - | 0 | 0 | -
COC(=O)c1cc2c([nH]c1=O)CCCC2=O | 0 | - | - | - | - | -
CC1CCC(C(C)C)C(OC(=O)Cn2c(-c3ccc(Cl)cc3)[n+](C)c3ccccc32)C1 (stereo unspecified) | 0 | 0 | 60.3 | 0 | 0 | 0
N#Cc1c(N2CCCC(O)C2)nc(N)c2c(N)nc3c(c12)CC(=O)N3C12CC3CC(CC(C3)C1)C2 (stereo unspecified) | 0 | 0 | 0 | 51.7 | 0 | 0
O=S(=O)(c1cc(F)ccc1F)N1CCN(C2CCCCC2)CC1 | 0 | 0 | 0 | 0 | 0 | 0
